These results are taken from ChEMBL document CHEMBL3580560, “Isolation, Structural Modification, and HIV Inhibition of Pentacyclic Lupane-Type Triterpenoids from Cassine xylocarpa and Maytenus cuzcoina” (J Nat Prod, 2015).

A short description of data set [1]: Cytotoxicity against mock-infected human MT2 cells assessed as reduction in cell viability incubated for 48 hrs by cell-titer Glo assay. The data set is classed as cell-based. Put shortly: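 Uninfected MT-2 cells received RPMI medium instead of viral supernatant and were treated in parallel with the same fivefold dilutions (100–0.032 μM). […] Values are the mean of at least three independent experiments.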

Data set [2] has as its system Human immunodeficiency virus 1. Nature of the data set: Antiviral activity against HIV1 NL4.3-Ren infected in human MT2 cells assessed as inhibition of viral growth by measuring relative luminescence units at 10 uM measured 48 hrs post infection by luminometry relative to untreated control. Type of data set: functional. Also on record: scale not given: the % may be the effect or the level left.

Data set [3] relates to Human immunodeficiency virus 1. Nature of the data set: Antiviral activity against HIV1 NL4.3-Ren infected in human MT2 cells assessed as inhibition of viral growth measured 48 hrs post infection by luminometry. Type of data set: functional, organism-based. The following applies: Human immunodeficiency virus 1, NL4.3-Ren, MT2, 48 h. Put shortly:
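MT-2 cells infected with X4-tropic HIV-1 NL4.3-Ren supernatant produced in 293T cells. Fivefold serial dilutions from 100 to 0.032 μM were tested. At 48 h postinfection, cells were lysed and Renilla luciferase RLU were measured. IC50 was fitted from the dose–response curve; values are the mean of at least three independent experiments.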

The test system of data set [4] is Human immunodeficiency virus 1. Nature of the data set: Antiviral activity against HIV1 NL4.3-Ren infected in human MT2 cells assessed as inhibition of viral growth at 10 uM measured 48 hrs post infection by luminometry. Type of data set: functional. The following applies: Human immunodeficiency virus 1, NL4.3-Ren, MT2, 48 h.
The nature of data set [5]: Selectivity index, ratio of CC50 for mock-infected human MT2 cells to IC50 for HIV1 NL4.3-Ren infected in human MT2 cells. The data set is classed as functional.

As to `C=C(C=O)[C@@H]1CC[C@]2(C)CC[C@]3(C)[C@H](CC[C@@H]4[C@@]5(C)CCC(=O)C(C)(C)[C@@H]5[C@H](O)C[C@]43C)[C@@H]12`, in data set [1], the CC50 at 48 h was determined as 10.4 µM. In addition, in data set [2], the Activity came to 5%. In data set [3], the IC50 amounted to 7.9 µM. Further, the inhibition at 10 µM in data set [4] is more than 50%. In data set [5], the “Ratio CC50/IC50” value is given as 1.3.

Turning to `C=C(C=O)[C@@H]1CC[C@]2(C)CC[C@]3(C)[C@H](CC[C@@H]4[C@@]5(C)CCC(=O)C(C)(C)[C@@H]5CC[C@]43C)[C@@H]12`, the CC50 at 48 h in data set [1] came out at 5.7 µM. Moreover, the Activity in data set [2] amounted to 0%. Further, in data set [3], the IC50 is 1.4 µM. For the same compound, the inhibition at 10 µM in data set [4] is more than 50%. Also, the “Ratio CC50/IC50” value in data set [5] is listed as 4.2.

Consider `C=C(C=O)[C@@H]1CC[C@]2(COC(C)=O)CC[C@]3(C)[C@H](CC[C@@H]4[C@@]5(C)CC[C@H](O)C(C)(C)[C@@H]5CC[C@]43C)[C@@H]12`, for which the CC50 at 48 h in data set [1] stood at 14.2 µM. The Activity in data set [2] is 0%. In addition, the IC50 in data set [3] stood at 1.7 µM. For the same compound, the inhibition at 10 µM in data set [4] was more than 50%. Moreover, in data set [5], the “Ratio CC50/IC50” value is reported as 8.2.

As to `C=C(C)[C@@H]1CC[C@]2(C)CC[C@]3(C)[C@@H](CC[C@@H]4[C@@]5(C)[C@@H](O)C[C@H](O)C(C)(C)[C@@H]5CC[C@]43C)[C@@H]12` [GLOCHIDIOL], in data set [1], the CC50 at 48 h came to 20 µM. Besides, the IC50 in data set [3] was 13.9 µM. Besides, in data set [4], the inhibition at 10 µM was more than 50%. Besides, in data set [5], the “Ratio CC50/IC50” value was 1.4.

Turning to `C=C1C(=O)O[C@@H]2C[C@]3(C)CC[C@]4(C)[C@H](CC[C@@H]5[C@@]6(C)CCC(=O)C(C)(C)[C@@H]6CC[C@]54C)[C@H]3[C@H]12` [OCHRACEOLIDE A], the CC50 at 48 h in data set [1] is more than 100 µM. The IC50 in data set [3] turned out to be 39 µM. The inhibition at 10 µM in data set [4] is more than 50%. Moreover, the “Ratio CC50/IC50” value in data set [5] is listed as more than 2.6.
